High-throughput results: PubChem, several laboratories
Rows were chosen to be rich in hits. Some 1.7% of all compounds tested hit in one or more screens of this group.
T cell HTS: T cell immune modulators affecting CD8 T cell-vesicle binding | 330,000 compounds, 0.068% hits | response (vesicle binding), % at 7 µM | AID 2052 | 2C CD8+ T cell-vesicle binding, flow cytometry; hits give low values;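 active = response, share of CD8 T cells binding vesicles, and their 90th percentile fluorescence all below set limits, cut at about 80% in these data, passing the limit was not always enough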;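 note: values below 100% mean blocked vesicle binding to the CD8+ T cells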
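material = purified 2C TCR transgenic mouse naive CD8+ T cells | controls = Unloaded micro-vesicles (low), QL9 vesicles with 0.7% DMSO (high) | detection = cytometric PE anti-B7-1 and Alexa647 anti-CD8 signals after 1% paraformaldehyde fixation | incubation = binding step 1.5 h, 37 °C, antibody labelling 20 min, ice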
JMJD2C inh: human JMJD2C demethylase inhibition; GST-JMJD2C(1-420) H3K9me3 demethylation, DELFIA europium; inhibition, % at 2.35 µM; 330,000 compounds, 0.069% hits; AID 2099;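 active = more than half of a compound's replicate wells show inhibition beyond 50%, single wells judged on their own value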;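 note: signal counts dimethyl H3K9 product captured on neutravidin plate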
PP5 inh: blocks human protein phosphatase 5 activity; 320,000 compounds, 0.18% hits; purified PP5c, OMFP substrate fluorescence; P53041; inhibition, % at 6.7 µM;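 active = inhibition above the campaign's mean inhibition across all tested compounds plus 3 SD, cut at about 9.5% in these data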
Target sequence (P53041 whole entry, looked up): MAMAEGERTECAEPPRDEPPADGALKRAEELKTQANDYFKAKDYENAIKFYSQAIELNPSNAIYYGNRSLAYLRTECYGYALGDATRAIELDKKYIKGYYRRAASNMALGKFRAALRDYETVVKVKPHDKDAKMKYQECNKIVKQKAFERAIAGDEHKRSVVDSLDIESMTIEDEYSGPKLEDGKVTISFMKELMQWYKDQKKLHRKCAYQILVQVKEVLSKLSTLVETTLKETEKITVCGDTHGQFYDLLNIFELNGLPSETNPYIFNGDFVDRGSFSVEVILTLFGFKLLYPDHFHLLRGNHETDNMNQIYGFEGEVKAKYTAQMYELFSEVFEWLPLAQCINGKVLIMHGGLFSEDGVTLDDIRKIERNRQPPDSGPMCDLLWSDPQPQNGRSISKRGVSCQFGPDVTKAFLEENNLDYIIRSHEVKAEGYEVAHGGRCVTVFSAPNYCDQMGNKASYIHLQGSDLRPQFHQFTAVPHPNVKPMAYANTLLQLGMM
PP1 counter: counter-screen for PP5 inhibitors: inhibitors of human PP1-alpha. purified PP1alpha, OMFP fluorescence. inhibition, % at 6.7 µM. P62136. AID 2235. 320,000 compounds, 0.9% hits;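 active = inhibition above the mean inhibition of all tested compounds plus 3 SD, computed separately for each screening campaign, cut at about 15% in these data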
HTR2A ag: mouse HTR2A agonism via beta-arrestin recruitment | P35363 | CHO-K1 mHTR2A beta-arrestin complementation, luminescence; percent of 30 µM serotonin response | AID 624169 | activation, % at 7.6 µM | 360,000 compounds, 0.66% hits;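 active = activation above a run cutoff, the mean activation of all tested compounds plus 3 SD, cut at about 14% in these data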
MOR ag counter: OPRM1 agonism in mouse HTR2A counterscreen; U2OS OPRM1 beta-arrestin PathHunter, luminescence; DMSO 0%, DAMGO 9.3 µM 100%; AID 624380; shares compounds with HTR2A ag; 2,300 compounds, 5.3% hits; activation, % at 9.3 µM;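 active = mean activation above the mean of DMSO-only wells plus 3 SD, cut at about 0.5% in these data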
HTR2A ag conf: mouse HTR2A agonism confirmed | shares compounds with HTR2A ag | CHO-K1 PathHunter beta-arrestin recruitment, luminescence; DMSO 0%, 30 µM serotonin 100% | activation, % at 7.6 µM | 2,300 compounds, 19% hits | AID 624381;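 active = mean activation across triplicates above the hit threshold derived in the original primary screen, cut at about 15% in these data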
Numbers stand for hits; 0 = inactive; - = no result shown.

SMILES | T cell HTS | JMJD2C inh | PP5 inh | PP1 counter | HTR2A ag | MOR ag counter | HTR2A ag conf
OCC[C@H]1C[C@@H](O)[C@H](O)[C@@]2(Cc3ccccc3CO2)O1 | 0 | 0 | 0 | 0 | 15 | 0 | 0
COC1CCC2(C)C(=CCC3C4CC(O)CC4(C)CCC32)C1 (configuration not stated) | - | - | - | - | 0 | - | -
CC(C)N(Cc1ccccc1)C(=O)CN1C(=O)NC2(CCOc3ccccc32)C1=O (configuration not stated) | 0 | 0 | - | - | 0 | - | -
COc1ccc(/C=N/NC(=O)c2cccc([N+](=O)[O-])c2)cc1OC(=O)c1ccccc1 | 0 | 0 | 0 | 0 | 0 | - | -
COCCC(=O)N1CCc2ccc(NC(=O)c3ccc(C(F)(F)F)cc3)cc2C1 | 0 | 0 | 0 | 0 | 31.6 | 1.2 | 0
C#CCOCCOCCOCCNc1nc(N2CCN(C(=O)CCCCCCCCCCNC(=O)[C@@H](CCC(=O)O)n3cc(CCCCCN)nn3)CC2)nc(N2CCN(C(=O)CCCCCCCCCCNC(=O)[C@H](CO)n3cc(CCCSC)nn3)CC2)n1 | 0 | - | 0 | 0 | 0 | - | -
Cc1cccc(OCc2nnc(SCCC(=O)O)n2-c2ccccc2)c1 | 0 | 0 | 0 | 0 | 0 | - | -
Cc1cc(C)c(CN2CCN(C(=O)Cn3cnc4c(NCc5ccccc5)ncnc43)CC2)c(C)c1 | - | - | - | - | 22.3 | - | 0
COc1ccc(OC)c(CN2CCN(C(=O)c3cccs3)CC2)c1 | 0 | 0 | 0 | 0 | 33.1 | 0.8 | 90.7
O=C(Nc1ccn(CCCN2CCN(c3ncccn3)CC2)c(=O)n1)OCc1ccccc1 | - | - | - | - | 25.2 | 0 | 28.9
CC(=O)Nc1ncc(Sc2ccc([N+](=O)[O-])cc2)s1 | - | - | - | - | 20.1 | 0 | 0
Cc1ccc(-c2cc(C(=O)NCc3ccco3)c3ccccc3n2)s1 | 0 | 0 | 0 | 0 | 15.5 | 0 | 0
CCCCN1C(=O)CC2CCOC21C (configuration not stated) | - | - | - | - | 21 | 0 | 0
O=C(O)C1C2CCC(C2)C1C(=O)NCCc1ccc(F)cc1 (configuration not stated) | 0 | 0 | 0 | 0 | 0 | - | -
O=C(c1ccccc1)N1CCN(c2cc(Cl)nc3cc(-c4cccc(Cl)c4)nn23)CC1 | - | - | - | - | 0 | - | -
CCCCN(CC)C(=O)Cn1ncc2c1-c1cc(C)ccc1OC2 | 0 | 0 | 0 | 0 | 16.5 | 0 | 0
COc1ccccc1-c1coc2cc(OC(=O)N3CCOCC3)ccc2c1=O | 0 | 0 | 0 | 0 | 0 | - | -
CCCCCCC(NC(=O)Cc1ccc2ccccc2c1)C(=O)O (configuration not stated) | - | - | - | - | 0 | - | -
CC(C)N=c1c([N+](=O)[O-])nn(C)n1O | 0 | 0 | 0 | 0 | 15.3 | 0 | 0
CC[C@]12c3[nH]c4ccccc4c3CCN1C(=O)C(CC(=O)NCc1cccc(C(F)(F)F)c1)C[C@@H]2C(=O)N1CCN(C(=O)c2ccco2)CC1 (some centres not stated) | 0 | 0 | - | - | 22 | 0 | 0
COc1cc(/C=C/C(=O)OCC(=O)NC(=O)NC(C)C)cc(S(=O)(=O)N2CCc3ccccc32)c1OC | 0 | 0 | 0 | 0 | 0 | - | -
Cc1cccc(C(=O)N2CCN(Cc3ccc4c(c3)OCO4)CC2)c1 | 0 | 0 | 0 | 0 | 15 | 0 | 0
CC(=O)c1sc2nc(-c3ccco3)ccc2c1N | 0 | 0 | 0 | 0 | 0 | - | -
COc1ccc(C(=O)NCCn2cc(SCC(N)=O)c3ccccc32)cc1 | 0 | 0 | 0 | 0 | 16 | 0 | 0
O=C(CC1CS(=O)(=O)CC1CC(=O)Oc1ccccc1F)Oc1ccccc1F (configuration not stated) | 0 | 0 | 0 | 0 | 16.2 | 0 | 0
CCOc1ccc(OCCC(=O)OCC(=O)Nc2ccc3c(c2)OCCO3)cc1 | 0 | 0 | 0 | 0 | 0 | - | -
O=C(NCCc1ccccc1)C1CCCN(c2ncnc3c2nc2n3CCCCC2)C1 (configuration not stated) | 0 | 0 | 0 | 0 | 14.5 | 0 | 0
COc1cc(C(=O)NNC(=O)COc2ccc(Cl)cc2)ccc1OCC(=O)N1CCOCC1 | 0 | 0 | 0 | 0 | 0 | - | -
